For series [1], the system named is Enterococcus faecium. The experiment in a line: Antibacterial activity against Enterococcus faecium HM965 incubated for 18 to 20 hrs under aerobic condition by CLSI protocol based broth microdilution assay. The class given is functional. The following applies: time hrs 18-20. The essentials: (§1)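 Broth microdilution per CLSI. Strains grown aerobically overnight on trypticase soy agar at 37 °C. Inoculum set to 0.5 McFarland, diluted in trypticase soy broth to about 5 × 10⁵ CFU/mL. Agents serially diluted, plates incubated aerobically at 37 °C for 18–20 h. MIC is the lowest concentration with no visible growth. Compound stocks 10 mg/mL in DMSO.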
Background: Broth dilution looks for growth in wells or tubes with falling amounts of substance.

For series [2], the system named is Enterococcus faecium. Nature of the series: Antibacterial activity against Enterococcus faecium NR-31903 incubated for 18 to 20 hrs under aerobic condition by CLSI protocol based broth microdilution assay. The class given is functional. Conditions: time hrs 18-20. The essentials: as §1
For series [3], the system named is Enterococcus faecium. The experiment in a line: Antibacterial activity against Enterococcus faecium NR-28978 incubated for 18 to 20 hrs under aerobic condition by CLSI protocol based broth microdilution assay. The class given is functional. Conditions: time hrs 18-20. The essentials: as §1
Series [4] deals with Enterococcus faecium. The experiment in a line: Antibacterial activity against Enterococcus faecium NR-31914 incubated for 18 to 20 hrs under aerobic condition by CLSI protocol based broth microdilution assay. Type of series: functional. The following applies: time hrs 18-20. In outline:
as §1

Series [5] deals with Enterococcus faecium. Nature of the series: Antibacterial activity against Enterococcus faecium NR-32065 incubated for 18 to 20 hrs under aerobic condition by CLSI protocol based broth microdilution assay. Type of series: functional. Conditions: time hrs 18-20. In outline:
as §1

In series [6] the test system is Enterococcus faecium. The experiment in a line: Antibacterial activity against Enterococcus faecium HM968 incubated for 18 to 20 hrs under aerobic condition by CLSI protocol based broth microdilution assay. The class given is functional. Conditions: time hrs 18-20. The essentials:
as §1

The test system of series [7] is Caco-2. The experiment in a line: Cytotoxicity against human Caco2 cells at 128 ug/ml incubated for 2 hrs by MTS assay. Type of series: cell-based. The following applies: caco-2, 2 h, dose 128 µg/ml. The essentials:
(§2)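 Caco-2 cells maintained in DMEM with 10% FBS, non-essential amino acids and penicillin-streptomycin at 37 °C, 5% CO₂. Compound exposure for 2 h in serum-free medium at several concentrations; DMSO-matched controls. Viability expressed relative to DMSO controls (mean ± SD), and CC₅₀ derived.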

The subject of series [8] is Enterococcus faecium. The experiment in a line: Antibacterial activity against Enterococcus faecium NR-31971 incubated for 18 to 20 hrs under aerobic condition by CLSI protocol based broth microdilution assay. Type of series: functional. Conditions: time hrs 18-20. In outline: as §1
For series [9], the system named is Enterococcus faecalis. The experiment in a line: Antibacterial activity against Enterococcus faecalis HM-335 incubated for 18 to 20 hrs under aerobic condition by CLSI protocol based broth microdilution assay. The class given is functional. The following applies: time hrs 18-20. In outline: as §1
Series [10] has as its system Enterococcus faecium. The experiment in a line: Inhibition of carbonic anhydrase in Enterococcus faecium ATCC 700221 assessed as antibacterial activity incubated for 18 to 20 hrs in presence of ambient air by CLSI protocol based broth microdilution assay. The following applies: time hrs 18-20. The essentials: (§3)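 CLSI broth microdilution: inoculum about 5 × 10⁵ CFU/mL in trypticase soy broth with serial dilutions of agents. Paired plates incubated at 37 °C for 18–20 h, one set in ambient air ("normal"), the other under 5% CO₂. MIC is the lowest concentration completely inhibiting visible growth.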

The test system of series [11] is Enterococcus faecalis. Nature of the series: Antibacterial activity against Enterococcus faecalis HM-334 incubated for 18 to 20 hrs under aerobic condition by CLSI protocol based broth microdilution assay. The following applies: time hrs 18-20. The class given is functional. The essentials:
as §1

Series [12] can be described thus: Cytotoxicity against human Caco2 cells incubated for 2 hrs by MTS assay. Type of series: cell-based. The following applies: Caco-2 cells. The essentials: as §2
Background: Tetrazolium dyes change colour on reduction, which living cells bring about.

The test system of series [13] is Enterococcus faecium. Nature of the series: Antibacterial activity against Enterococcus faecium NR-32052 incubated for 18 to 20 hrs under aerobic condition by CLSI protocol based broth microdilution assay. Type of series: functional. The following applies: time hrs 18-20. In outline: as §1
Series [14] has as its system Enterococcus faecium. Nature of the series: Antibacterial activity against Enterococcus faecium NR-31916 incubated for 18 to 20 hrs under aerobic condition by CLSI protocol based broth microdilution assay. Type of series: functional. The following applies: time hrs 18-20. The essentials: as §1
For series [15], the system named is Enterococcus faecium. Nature of the series: Inhibition of carbonic anhydrase in Enterococcus faecium ATCC 700221 assessed as antibacterial activity incubated for 18 to 20 hrs in presence of 5% CO2 by CLSI protocol based broth microdilution assay. Conditions: time hrs 18-20. The essentials:
as §3

Series [16] concerns Enterococcus faecium. The experiment in a line: Antibacterial activity against Enterococcus faecium NR-31972 incubated for 18 to 20 hrs under aerobic condition by CLSI protocol based broth microdilution assay. Type of series: functional. The following applies: time hrs 18-20. The essentials:
as §1

Series [17] relates to Enterococcus faecalis. The experiment in a line: Antibacterial activity against Enterococcus faecalis NR-31975 incubated for 18 to 20 hrs under aerobic condition by CLSI protocol based broth microdilution assay. Type of series: functional, organism-based. Conditions: time hrs 18-20. In outline: as §1
Series [18] deals with Enterococcus faecalis. The experiment in a line: Antibacterial activity against Enterococcus faecalis NR-31970 incubated for 18 to 20 hrs under aerobic condition by CLSI protocol based broth microdilution assay. Type of series: functional, organism-based. Conditions: time hrs 18-20. The essentials:
as §1

In brackets after ≈: the same amount, converted by molar mass. Activity calls are given as the source filed them. The rule behind the calls is not given here.

A word on the MIC: it is the lowest concentration that inhibits growth of the organism. A lower MIC goes with greater potency. By CC50 is commonly meant the concentration at which the toxic effect on the cells reaches its halfway point. Low values mean greater toxicity to the cells, high ones lower toxicity to the cells.

In [1], `CC1CCC(C(=O)Nc2nnc(S(N)(=O)=O)s2)CC1` (configuration not stated) showed an MIC of 0.25 µg/mL (≈ 0.821 µM).
Consider `NS(=O)(=O)c1nnc(NC(=O)CC2CC2)s1`, for which the MIC is 0.25 µg/mL (≈ 0.953 µM) in series [2]; 1 µg/mL (≈ 3.81 µM) in [3]; 0.25 µg/mL (≈ 0.953 µM) in [1]; 0.5 µg/mL (≈ 1.91 µM) in series [4]; 0.25 µg/mL (≈ 0.953 µM) in [5]; 0.5 µg/mL (≈ 1.91 µM) in [6]. Further, the MIC in series [8] amounted to 0.5 µg/mL (≈ 1.91 µM); in [9] it was 0.25 µg/mL (≈ 0.953 µM); in series [11] it was 0.5 µg/mL (≈ 1.91 µM); in series [13], 0.25 µg/mL (≈ 0.953 µM); in [14], 0.25 µg/mL (≈ 0.953 µM); in [16], 0.5 µg/mL (≈ 1.91 µM). Moreover, in series [7], the Activity result is “Non-Toxic”. Also, the inhibition entry in series [10] was “Active”. The same molecule came in with a CC50 at 2 h in series [12] of more than 128 µg/mL. Also, the inhibition result in [15] is “inactive”.
`NS(=O)(=O)c1nnc(NC(=O)CCN2CCOCC2)s1` showed an MIC in series [1] of 2 µg/mL (≈ 6.22 µM). Moreover, the inhibition entry in series [10] was “Active”. Moreover, the inhibition entry in [15] is “inactive”.
`NS(=O)(=O)c1nnc(NC(=O)c2ccccc2)s1` registered an MIC in [1] of 2 µg/mL (≈ 7.03 µM).
With `NS(=O)(=O)c1nnc(NC(=O)CN2CCCC2)s1`, the lowest concentration to inhibit growth in [1] (MIC) was 1 µg/mL (≈ 3.43 µM). Further, the inhibition result in series [10] was “Active”. Further, in series [15], the inhibition entry was “inactive”.
For the molecule `CC(C)(C)C(=O)Nc1nnc(S(N)(=O)=O)s1`, the outcome in series [17] and in series [18] was Active. Besides, the MIC amounted to 0.5 µg/mL (≈ 1.89 µM) in [2]; 0.25 µg/mL (≈ 0.946 µM) in [3]; 0.25 µg/mL (≈ 0.946 µM) in series [1]; 0.5 µg/mL (≈ 1.89 µM) in series [4]; 0.25 µg/mL (≈ 0.946 µM) in [5]; 0.5 µg/mL (≈ 1.89 µM) in [6]. Further, the MIC came to 0.5 µg/mL (≈ 1.89 µM) in series [8]; 0.5 µg/mL (≈ 1.89 µM) in series [9]; 0.5 µg/mL (≈ 1.89 µM) in [11]; 0.5 µg/mL (≈ 1.89 µM) in series [13]; 0.5 µg/mL (≈ 1.89 µM) in [14]; 1 µg/mL (≈ 3.78 µM) in series [16]. Also, the Activity entry in series [7] is recorded as “Non-Toxic”. This molecule also had a CC50 at 2 h in series [12] of more than 128 µg/mL.
With `CC1(C(=O)Nc2nnc(S(N)(=O)=O)s2)CCCCC1`, the MIC in [1] came to 0.25 µg/mL (≈ 0.821 µM).
For the molecule `CCC(=O)Nc1nnc(S(N)(=O)=O)s1` [PROPAZOLAMIDE], in series [1], the lowest concentration to inhibit growth (MIC) was 1 µg/mL (≈ 4.23 µM). For the same molecule, in series [10], the inhibition entry was “Active”. In addition, the inhibition result in series [15] is “inactive”.
As for `NS(=O)(=O)c1nnc(NC(=O)C2CCC2)s1`, the result in [17] and in series [18] was Active. The same molecule yielded an MIC in [1] of 0.5 µg/mL (≈ 1.91 µM). The inhibition entry in [10] was “Active”. Besides, the inhibition result in series [15] is “inactive”.
As for `NS(=O)(=O)c1nnc(NC(=O)CC2CCC2)s1`, the MIC in series [1] stood at 0.25 µg/mL (≈ 0.905 µM).
For the molecule `CCCCCCC(=O)Nc1nnc(S(N)(=O)=O)s1`, the result in [17] and in [18] was Active. Also, the MIC in [2] came out at 0.03 µg/mL (≈ 0.103 µM); in series [3] it was 0.06 µg/mL (≈ 0.205 µM); in series [1], 0.015 µg/mL (≈ 0.0513 µM); in [4], 0.03 µg/mL (≈ 0.103 µM); in series [5], 0.03 µg/mL (≈ 0.103 µM); in series [6], 0.015 µg/mL (≈ 0.0513 µM). The MIC in series [8] came out at 0.03 µg/mL (≈ 0.103 µM); in series [9], 0.015 µg/mL (≈ 0.0513 µM); in series [11], 0.015 µg/mL (≈ 0.0513 µM); in series [13], 0.03 µg/mL (≈ 0.103 µM); in [14], 0.06 µg/mL (≈ 0.205 µM); in [16], 0.03 µg/mL (≈ 0.103 µM). Further, the Activity result in [7] was “Non-Toxic”. Further, the inhibition entry in series [10] was “Active”. In addition, the CC50 at 2 h in series [12] is more than 128 µg/mL. The inhibition entry in [15] was “inactive”.
`CC(C)C(=O)Nc1nnc(S(N)(=O)=O)s1`: the MIC in [1] was 1 µg/mL (≈ 4 µM). Moreover, in series [10], the inhibition entry is “Active”. The inhibition result in series [15] was “inactive”.
On to `NS(=O)(=O)c1nnc(NC(=O)CN2CCCCC2)s1`, for which, in [1], the MIC is 1 µg/mL (≈ 3.27 µM).

(Values after ChEMBL document CHEMBL4725360, “Optimization of Acetazolamide-Based Scaffold as Potent Inhibitors of Vancomycin-Resistant Enterococcus” (J Med Chem, 2020).)
